Test results from ChEMBL document CHEMBL1800056, “Discovery of 2-(6-{[(6-fluoroquinolin-2-yl)methyl]amino}bicyclo[3.1.0]hex-3-yl)-N-hydroxypyrimidine-5-carboxamide (CHR-3996), a class I selective orally active histone deacetylase inhibitor” (J Med Chem, 2010).
Converted amounts (≈) assume the structure as drawn. The source made the active and inactive calls. The rule behind the calls is not given here.

Experiments:
[1] = Ratio of GI50 for SAHA to compound for human […] cells after 72 hrs by WST-1 assay; type: functional
Summary of the method: (§1)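 Cells seeded at (1-5) × 10³/well in serum-containing medium and grown 24 h at 37 °C, 5% CO₂. They were then exposed for 72 h to HDAC inhibitor (0.6-10000 nM), with SAHA run alongside in the same panel. WST-1 was added for the final 4 h and read at 450 nm (650 nm reference). GI50 taken as 50% inhibition of the vehicle response, n = 6.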

U-937 = assay: Ratio of GI50 for SAHA to compound for human U937 cells after 72 hrs by WST-1 assay; type: functional; summary of the method: as §1
MOLT-4 = assay: Ratio of GI50 for SAHA to compound for human MOLT4 cells after 72 hrs by WST-1 assay; type: functional; summary of the method: as §1
[2] = Half life in rat at 10 mg/kg, po; type: ADME, organism-based; set-up: dose 10 mg/kg, route oral; conditions: in vivo
Summary of the method: (§2)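 Rat single dose, iv 1 mg/kg or po 10 mg/kg, both in 1% DMSO-HPβC (11.25% w/v). AUC0-t in ng h/mL, clearance in (mL/min)/kg, t1/2 in h, F in %.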

[3] = Aqueous solubility of the compound in PBS at pH 7.4; type: physicochemical
[4] = Drug level in tumor of BALB/c mouse at 50 mg/kg, po administered daily for 14 days; type: ADME, organism-based, Neoplasm; set-up: dose 50 mg/kg, route oral; conditions: read-out: Drug uptake
Summary of the method: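 HCT116 xenografts in female nude BALB/c mice, run at EpiStem. Oral daily dosing for 14 days in 5% DMSO-saline at 50 or 75 mg/kg. Tumor volume measured relative to start; drug concentrations in tumor and plasma measured.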

Rattus norvegicus = assay: Oral bioavailability in rat at 10 mg/kg; type: ADME, organism-based; conditions: in vivo; summary of the method: as §2
Mus musculus = assay: In-vivo inhibition of HDAC6 in human HCT116 cells xenografted CrTac:NCr-Fox1 nude mouse assessed as alpha-tubulin acetylation at 50 mg/kg, po administered daily for 16 days by Western blot analysis relative to control; type: functional, organism-based; set-up: dose 50 mg/kg; conditions: HCT-116
Summary of the method: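 Female CrTac:NCr-Fox1(nu) mice, 6-8 weeks old, bearing bilateral sc HCT116 tumors (2 million cells). Daily oral 50 mg/kg in 10% DMSO-saline from day 6 (tumors ~5 mm) to day 16; vehicle controls. Tumor lysates taken 0.5, 1.0 and 4 h after the last dose. Western blot for acetylated histone H3 or α-tubulin, normalized to GAPDH.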

Compound | RatioGI50 [1] | RatioGI50 (U-937) | RatioGI50 (MOLT-4) | half-life [2] [h] | solubility [3] [µg/mL] | concentration at 336 h [4] [ng/mL] | F (Rattus norvegicus) [%] | inhibition (Mus musculus)
O=C(NO)c1cnc(N2C[C@@H]3[C@H](C2)[C@H]3NCc2ccc3cc(F)ccc3n2)nc1 [NANATINOSTAT] | 19 | 8.7 | 21.6 | 5.2 | 1 (≈ 2.54 µM) | 133 | 27 | 
O=C(NO)c1cnc(N2C[C@@H]3[C@H](C2)[C@H]3NCc2ccc(Cl)cc2)nc1 |  |  |  |  |  |  |  | inactive
